Molecules are shown by their SMILES.

One may read the Kd as a measure of binding affinity in units of concentration. The chromatographic logD is a lipophilicity value derived from retention on a column. By half-life is commonly meant how long it takes for the measured level to halve.

Series [1] concerns the target T1, Von Hippel-Lindau disease tumor suppressor/Elongin B/Elongin C (Homo sapiens, UniProt P40337). As to the kind of experiment: Displacement of FAM-labeled HIF-1alpha peptide from VBC (unknown origin) by fluorescence polarization assay. (In fluorescence polarisation assays a small probe gives low polarisation when free and higher when bound to something large.)
The target in series [2] is T2, Von Hippel-Lindau disease tumor suppressor/Elongin B/Elongin C (Homo sapiens) (UniProt P40337+Q15370+Q15369). As to the kind of experiment: Inhibition of VBC in human HeLa cells assessed as HIF-1alpha stabilization by measuring HIF-1alpha protein levels at 50 uM after 2 hrs by Western blot analysis. Type of series: cell-based. More on the design: scale not given: the % may be the effect or the level left. The procedure, abridged: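 HeLa (ATCC) grown in DMEM with 10% FBS, L-glutamine and penicillin/streptomycin at 37 °C; mycoplasma-tested. Treated 2 h in fresh medium, 1% DMSO as vehicle control. Lysed in RIPA buffer with protease inhibitors, SDS-PAGE, nitrocellulose blot. Anti-HIF-1α probed with β-actin as loading control, IRDye 800CW secondary for detection. Levels normalized to a reference VHL inhibitor.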
T2 sequence (P40337 whole entry, looked up): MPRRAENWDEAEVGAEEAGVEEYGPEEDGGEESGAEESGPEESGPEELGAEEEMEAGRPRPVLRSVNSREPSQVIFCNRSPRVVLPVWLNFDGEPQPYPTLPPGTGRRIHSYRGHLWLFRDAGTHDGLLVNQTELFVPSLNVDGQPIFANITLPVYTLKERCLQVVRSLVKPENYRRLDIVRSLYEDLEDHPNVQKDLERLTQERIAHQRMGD
T2 sequence (Q15369 whole entry, looked up): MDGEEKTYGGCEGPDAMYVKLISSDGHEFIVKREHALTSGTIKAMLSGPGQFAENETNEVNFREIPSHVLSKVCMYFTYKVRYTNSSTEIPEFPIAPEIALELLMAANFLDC
T2 sequence (Q15370 whole entry, looked up): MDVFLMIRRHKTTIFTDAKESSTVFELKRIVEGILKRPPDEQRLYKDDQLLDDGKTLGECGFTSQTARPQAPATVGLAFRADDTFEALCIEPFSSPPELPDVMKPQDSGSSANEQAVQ

Series [3] in a line: Passive permeability of the compound in pH 7.4 PBS at 10 uM after 5 hrs by UPLC-MS/MS method based PAMPA. The settings on record: pH 7.4, 5 h. Type of series: ADME. A digest of the protocol: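 Precoated PAMPA plate with lipid–oil–lipid trilayer filter. Compound at 10 μM in PBS pH 7.4 (≤5% DMSO) in the donor well, PBS in the acceptor well. Held 5 h at room temperature; both compartments quantified by UPLC-MS/MS. Pe calculated from peak areas; data accepted only if recovery exceeded 70%. Propranolol as control.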
For orientation: In PAMPA a lipid-coated filter parts donor from acceptor wells.

Series [4] is described as follows: Chromatographic hydrophobicity index, log D of the compound at pH 7.4 by HPLC analysis. The settings on record: buffer. It is filed as physicochemical. The procedure, abridged:
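DMSO stocks (10 mM) diluted to 0.25 mM in 50:50 acetonitrile:water. Run on C18 HPLC at 20 °C, 1 mL/min. Mobile phase 10 mM ammonium acetate pH 7.4 with an acetonitrile gradient. Retention times calibrated against a standard mix of eleven reference compounds, then converted to CHIlogD.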

For series [5], the target named is T1, Von Hippel-Lindau disease tumor suppressor/Elongin B/Elongin C.
Series [6] relates to HeLa. Description: Antiproliferative activity against human HeLa cells assessed as reduction in cell proliferation at 150 uM incubated for 24 to 72 hrs by haemocytometry. Type of series: cell-based.
Series [7] deals with HeLa. As to the kind of experiment: Antiproliferative activity against human HeLa cells assessed as reduction in colony formation at 150 uM incubated for 24 hrs by crystal violet staining based assay. Type of series: cell-based. The procedure, abridged:
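HeLa cells, 500–2000 per well, seeded one day before exposure to 150 μM compound; 1% DMSO as vehicle control. Medium replaced after 24 h treatment, then grown a further week. Stained with 0.005% crystal violet in 25% methanol for 10 min at room temperature. Colonies counted on scanned plates.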

Series [8] can be described thus: Half life in plasma (unknown origin) at pH 7.4 at 50 uM up to 180 mins by UPLC-MS/MS analysis. Type of series: ADME, cell-free. A digest of the protocol: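 Compound at 50 μM incubated at 37 °C in prewarmed plasma buffered to pH 7.4 (70:30 plasma to buffer). Aliquots were taken at 0, 30, 60, 120 and 180 min and quenched in acetonitrile with donepezil internal standard. Samples were centrifuged and analysed by UPLC-MS/MS. The rate constant was fitted as exponential decay of the compound/internal standard peak-area ratio.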

Series [9] in a line: Intrinsic clearance in CD1 mouse liver microsomes at 0.5 uM up to 30 mins by UPLC-MS/MS analysis. Type of series: ADME, microsome. The settings on record: 0.5 h. A digest of the protocol:
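Compound at 0.5 μM with female CD1 mouse liver microsomes (0.5 mg/mL) in 50 mM potassium phosphate pH 7.4, started with excess NADPH. Samples quenched in acetonitrile at 0, 3, 6, 9, 15 and 30 min; UPLC-MS/MS against internal standard. Decay rate constant converted to CLi assuming 52.5 mg microsomal protein/g liver. Verapamil as assay control.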
For orientation: Liver microsomes are vesicles of endoplasmic reticulum, rich in cytochrome P450 enzymes.

The target in series [10] is T2, Von Hippel-Lindau disease tumor suppressor/Elongin B/Elongin C (Homo sapiens). As to the kind of experiment: Binding affinity to VBC (unknown origin) assessed as association rate constant at 50 uM after 60 secs at 10 degC by surface plasmon resonance assay. Type of series: protein-complex assay. The procedure, abridged: (§1)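 SPR on a Biacore T100 at 10 and 20 °C against VBC complex. Ligand stock 50 μM in DMSO, 2-fold serial dilutions in SPR buffer (20 mM HEPES, 150 mM NaCl, 1 mM DTT, 0.005% Tween P20, pH 7.0). Kd taken as koff/kon.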

Series [11] has the same target. As to the kind of experiment: Binding affinity to VBC (unknown origin) assessed as dissociation rate constant at 50 uM after 160 secs at 10 degC by surface plasmon resonance assay. Type of series: protein-complex assay. A digest of the protocol: as §1
Series [12] has the same target. Description: Binding affinity to VBC (unknown origin) assessed as association rate constant at 50 uM after 60 secs at 20 degC by surface plasmon resonance assay. It is filed as protein-complex assay. A digest of the protocol:
as §1

Series [13] has the same target. Description: Binding affinity to VBC (unknown origin) assessed as dissociation rate constant at 50 uM after 160 secs at 20 degC by surface plasmon resonance assay. It is filed as protein-complex assay. The procedure, abridged:
as §1

For series [14], the target named is T1, Von Hippel-Lindau disease tumor suppressor/Elongin B/Elongin C. The source holds these as a separate data set.
The target is the same in series [15]. The source holds these as a separate data set.
For series [16], the target named is T2, Von Hippel-Lindau disease tumor suppressor/Elongin B/Elongin C (Homo sapiens).
For series [17] the target is unchanged. The source holds these as a separate data set.

T1 sequence (P40337 whole entry, looked up): as the sequence (P40337 whole entry, looked up) above

Molecule `CC(=O)N1CC(C(=O)N[C@H](C(=O)N2C[C@H](O)C[C@H]2C(=O)NCc2ccc(-c3scnc3C)cc2)C(C)(C)C)C1` gave a Kd in series [1] of 4900 nM. Moreover, in series [2], the Activity was determined as 12%.
In the case of `Cc1ncsc1-c1ccc(CNC(=O)[C@@H]2C[C@@H](O)CN2C(=O)[C@@H](NC(=O)C2CC2)C(C)(C)C)cc1`, the Kd in series [1] came out at 170 nM; in series [5], 132 nM. Besides, in series [2], the Activity is 105%. The same molecule gave a permeability in series [3] of 0.61 ×10⁻⁶ cm/s. The chromatographic logD in series [4] worked out at 1.14.
Turning to `Cc1ncsc1-c1ccc(CNC(=O)[C@@H]2C[C@H](O)CN2C(=O)[C@@H](NC(=O)C2(C#N)CC2)C(C)(C)C)cc1`, the Activity result in series [6] and in [7] was “Non-Toxic” throughout.
Consider `CC(=O)N[C@@H](C)C(=O)N1C[C@H](O)C[C@H]1C(=O)NCc1ccc(-c2scnc2C)cc1`, for which the Activity in [2] is 12%.
Turning to `CC(=O)NC1(C(=O)N[C@H](C(=O)N2C[C@H](O)C[C@H]2C(=O)NCc2ccc(-c3scnc3C)cc2)C(C)(C)C)CC1`, the Kd turned out to be 300 nM in [1] and 138 nM in series [5]. In addition, in [2], the Activity stood at 20%. Further, the permeability in series [3] came out at 0.01 ×10⁻⁶ cm/s. Also, the chromatographic logD in [4] worked out at 0.61.
Taken in the same sequence, the figures for `Cc1ncsc1-c1ccc(CNC(=O)[C@@H]2C[C@@H](O)CN2C(=O)[C@@H](NC(=O)CO)C(C)(C)C)cc1` were 200 nM, 105 nM, 16%, 0.01 ×10⁻⁶ cm/s and 0.65.
`Cc1ncsc1-c1ccc(CNC(=O)[C@@H]2C[C@@H](O)CN2C(=O)[C@@H](NC(=O)C2CC(=O)C2)C(C)(C)C)cc1`: the affinity in series [1], expressed as Kd, was 500 nM. Also, the Activity in series [2] is 28%.
`CC(=O)N(C)[C@H](C(=O)N1C[C@H](O)C[C@H]1C(=O)NCc1ccc(-c2scnc2C)cc1)C(C)(C)C`: in [2], the Activity is 26%.
As for `Cc1ncsc1-c1ccc(CNC(=O)[C@@H]2C[C@@H](O)CN2C(=O)[C@@H](NC(=O)C(Cl)(Cl)Cl)C(C)(C)C)cc1`, the Kd in series [1] came to 200 nM. Also, the Activity in [2] turned out to be 89%.
Regarding `CC(=O)N[C@H](C(=O)N1C[C@H](O)C[C@H]1C(=O)NCc1ccc(-c2scnc2C)cc1)C(C)(C)C`, the Activity in series [2] amounted to 100%. Besides, in series [3], the permeability was 0.12 ×10⁻⁶ cm/s. The molecule further yielded a chromatographic logD in series [4] of 0.9. The half-life at 50 µM in series [8] is > 3 h. Besides, the “intrinsic clearance (CLint)” value in [9] turned out to be 0.7 mL/min/g.
Turning to `Cc1ncsc1-c1ccc(CNC(=O)[C@@H]2C[C@@H](O)CN2C(=O)[C@@H](NC(=O)C2CCC2)C(C)(C)C)cc1`, the Kd in series [1] amounted to 250 nM; in series [5] it was 210 nM; in [14], 271 nM; in series [15], 233 nM. Moreover, in [2], the Activity was found to be 138%. This molecule also showed a permeability in series [3] of 1.16 ×10⁻⁶ cm/s. This molecule gave a chromatographic logD in [4] of 1.3. Further, the K was determined as 5.17 ×10⁵ /M/s in [10], 0.14 s⁻¹ in series [11], 1.1 ×10⁶ /M/s in series [12] and 0.256 s⁻¹ in series [13]. The half-life at 50 µM in [8] is > 3 h. Besides, the “intrinsic clearance (CLint)” value in series [9] amounted to 3 mL/min/g. In [16], this molecule yielded a T1/2 of 4.95 s.
With `CCC(=O)N[C@H](C(=O)N1C[C@H](O)C[C@H]1C(=O)NCc1ccc(-c2scnc2C)cc1)C(C)(C)C`, the Activity in series [2] turned out to be 98%.
With `CC(=O)C1(C(=O)N[C@H](C(=O)N2C[C@H](O)C[C@H]2C(=O)NCc2ccc(-c3scnc3C)cc2)C(C)(C)C)CC1`, the dissociation constant (Kd) in series [1] worked out at 170 nM; in series [5], 106 nM; in [14] it was 115 nM; in series [15], 97 nM. Also, the Activity in series [2] amounted to 156%. In [3], the permeability turned out to be 1.5 ×10⁻⁶ cm/s. The same molecule gave a chromatographic logD in series [4] of 1.34. The K in [10] was found to be 6 ×10⁵ /M/s; in series [11], 0.069 s⁻¹; in [12], 8.2 ×10⁵ /M/s; in [13], 0.169 s⁻¹. Moreover, the half-life at 50 µM in series [8] is > 3 h. The “intrinsic clearance (CLint)” value in series [9] worked out at 2.5 mL/min/g. For the same molecule, the figures for the T1/2 in [16] and in series [17] were 10 s and 4.1 s, respectively.
As to `Cc1ncsc1-c1ccc(CNC(=O)[C@@H]2C[C@@H](O)CN2C(=O)[C@@H](NC(=O)C2COC2)C(C)(C)C)cc1`, the Kd was 320 nM in series [1] and 230 nM in [5]. The Activity in [2] is 34%. For the same molecule, the permeability in series [3] amounted to 0.03 ×10⁻⁶ cm/s. Moreover, the chromatographic logD in series [4] turned out to be 0.71.
Turning to `Cc1ncsc1-c1ccc(CNC(=O)[C@@H]2C[C@H](O)CN2C(=O)[C@@H](NC(=O)C2(F)CC2)C(C)(C)C)cc1`, the Activity entry in series [6] and in series [7] was “Toxic” throughout.
With `Cc1ncsc1-c1ccc(CNC(=O)[C@@H]2C[C@@H](O)CN2C(=O)[C@@H](N2CCCC2=O)C(C)(C)C)cc1`, the Kd in [1] amounted to 1400 nM. The Activity in series [2] stood at 33%.
The matching figures for `Cc1ncsc1-c1ccc(CNC(=O)[C@@H]2C[C@@H](O)CN2C(=O)[C@@H](NC(=O)C(C)(C)F)C(C)(C)C)cc1`: 770 nM and 19%.
Turning to `Cc1ncsc1-c1ccc(CNC(=O)[C@@H]2C[C@@H](O)CN2C(=O)[C@@H](NC(=O)C(F)(F)F)C(C)(C)C)cc1`, in series [1], the Kd worked out at 270 nM. Moreover, the Activity in series [2] came out at 95%.
The matching figures for `Cc1ncsc1-c1ccc(CNC(=O)[C@@H]2C[C@@H](O)CN2C(=O)[C@@H](NC(=O)OC(C)(C)C)C(C)(C)C)cc1`: 6500 nM and 12%.
Turning to `Cc1ncsc1-c1ccc(CNC(=O)[C@@H]2C[C@@H](O)CN2C(=O)[C@@H](NC(=O)C2(C#N)CC2)C(C)(C)C)cc1`, the Activity was 190% in series [2], “Non-Toxic” in series [6] and “Non-Toxic” in series [7]. The molecule also had a permeability in [3] of 1.94 ×10⁻⁶ cm/s. The chromatographic logD in series [4] amounted to 1.4. The half-life at 50 µM in series [8] is > 3 h. Further, the “intrinsic clearance (CLint)” value in series [9] was 3.1 mL/min/g.
Molecule `Cc1ncsc1-c1ccc(CNC(=O)[C@@H]2C[C@@H](O)CN2C(=O)[C@@H](NC(=O)C2(F)CC2)C(C)O)cc1` (single isomer, unassigned) displayed a Kd in series [1] of 370 nM. Further, the Activity in [2] was determined as 46%.
The matching figures for `Cc1ncsc1-c1ccc(CNC(=O)[C@@H]2C[C@@H](O)CN2C(=O)[C@@H](NC(=O)CC(C)(C)C)C(C)(C)C)cc1`: 450 nM and 65%.

(Values after ChEMBL document CHEMBL4219039, “Group-Based Optimization of Potent and Cell-Active Inhibitors of the von Hippel-Lindau (VHL) E3 Ubiquitin Ligase: Structure-Activity Relationships Leading to the Chemical Probe …” (J Med Chem, 2018).)
